Data as given in ChEMBL document CHEMBL3576784, “Azolylthioacetamide: A Highly Promising Scaffold for the Development of Metallo-β-lactamase Inhibitors” (ACS Med Chem Lett, 2015).

Each compound was assayed against Beta-lactamase (Aeromonas veronii, UniProt O31272) (assay: Inhibition of Aeromonas veronii metallo-beta-lactamase ImiS expressed in Escherichia coli BL21(DE3) using imipenem substrate pre-incubated for 30 mins by Lineweaver-Burk plot method). Conditions: not given; call rule not given here.
Summary of the method: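 Purified enzyme; initial rates of imipenem hydrolysis followed by UV spectrophotometry (262 or 300 nm) in 50 mM Tris pH 7.0, 25 °C. Substrate 24–140 μM, inhibitor 0–10 μM. Rates in triplicate and averaged. Inhibition mode from Lineweaver–Burk plots. Ki from fits of initial velocity vs substrate concentration at each inhibitor level.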

Sequence of Beta-lactamase (O31272 whole entry): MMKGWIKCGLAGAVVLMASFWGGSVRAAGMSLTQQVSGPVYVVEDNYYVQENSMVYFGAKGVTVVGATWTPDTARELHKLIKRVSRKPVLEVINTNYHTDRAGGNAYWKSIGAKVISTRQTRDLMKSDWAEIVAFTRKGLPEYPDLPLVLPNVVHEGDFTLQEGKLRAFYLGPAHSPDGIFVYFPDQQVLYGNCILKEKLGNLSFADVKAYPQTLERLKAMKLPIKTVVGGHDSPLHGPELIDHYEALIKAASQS

Row | Ki | SMILES
1 | Not Active | O=C(CSc1nnc(-c2ccccc2C(=O)O)[nH]1)NCc1ccccc1
2 | Not Active | O=C(O)CCc1nnc(SCC(=O)Nc2nc3ccccc3s2)[nH]1
3 | Not Active | O=C(O)CCCc1nnc(SCC(=O)Nc2nc3ccccc3[nH]2)[nH]1

Same assay, conditions: read-out: Ki

Row | SMILES | Ki
4 | O=C(CSc1nnc(-c2ccccc2C(=O)O)[nH]1)Nc1ccccc1 | 1.8 µM
5 | O=C(CSc1nnc(-c2ccccc2C(=O)O)[nH]1)Nc1nc2ccccc2s1 | 1.2 µM
6 | O=C(CSc1nnc(-c2ccccc2C(=O)O)[nH]1)Nc1ccc(Cl)cc1 | 1.4 µM
7 | O=C(CSc1nnc(-c2ccccc2C(=O)O)[nH]1)Nc1ccc([N+](=O)[O-])cc1 | 2.2 µM
8 | O=C(CSc1nnc(-c2ccccc2C(=O)O)[nH]1)Nc1ccccc1Cl | 2.3 µM
9 | O=C(CSc1nnc(-c2ccccc2C(=O)O)[nH]1)Nc1cccc(Cl)c1 | 2.4 µM
10 | O=C(CSc1nnc(-c2ccccc2C(=O)O)[nH]1)Nc1ccccc1[N+](=O)[O-] | 2.7 µM
11 | O=C(CSc1nnc(-c2ccccc2C(=O)O)[nH]1)Nc1cccc([N+](=O)[O-])c1 | 1.9 µM

More lines, now with the values ahead:

Row | Ki | SMILES
12 | 3.6 µM | O=C(CSc1nnc(-c2ccccc2C(=O)O)[nH]1)Nc1nc2ccccc2[nH]1
13 | > 5000 µM | O=C(O)CCc1nnc(SCC(=O)Nc2ccccc2)[nH]1
14 | > 2500 µM | O=C(O)CCc1nnc(SCC(=O)Nc2nc3ccccc3[nH]2)[nH]1
15 | > 5000 µM | O=C(O)CCc1nnc(SCC(=O)Nc2ccc(Cl)cc2)[nH]1
